From ChEMBL document CHEMBL3351671, “Synthesis and anticancer activity of (E)-2-benzothiazole hydrazones” (Eur J Med Chem, 2014)

Experiments:
[1] = Cytotoxicity against human HL60 cells after 72 hrs by MTT assay; format: functional, cell-based; details: HL-60, 72 h
Outline: (§1)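 Cells grown in DMEM with 10% fetal bovine serum, 2 mM glutamine, 100 U/mL penicillin and streptomycin at 37 °C under 5% CO₂. Compounds were dissolved in DMSO, diluted with water and incubated with cells for 72 h. Viability was read by MTT reduction to formazan. IC₅₀ with 95% confidence interval, triplicate experiments.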

[2] = tested on: MDA-MB-435; assay: Cytotoxicity against human MDA-MB-435 cells after 72 hrs by MTT assay; format: functional, cell-based; details: MDA-MB-435, 72 h
Outline: as §1, with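 “h. […]” for “h.”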

[3] = Cytotoxicity against human HCT8 cells after 72 hrs by MTT assay; format: functional, cell-based; details: HCT-8, 72 h; outline: as §1
[4] = Hemolytic toxicity in mouse erythrocytes assessed as induction of cell membrane disruption incubated for 30 mins by hemoglobin release based spectrophotometry; set-up: species or system Erythrocyte
Outline: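 Erythrocytes were exposed to compounds (DMSO stock, water-diluted) for 30 min at room temperature, then centrifuged. Hemoglobin released into the supernatant was read at 540 nm. DMSO served as negative control and 1% Triton X-100 as positive control.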

[5] = tested on: MRC5; assay: Cytotoxicity against human MRC5 cells after 72 hrs by MTT assay; format: cell-based; details: mrc5, 72 h

Row | Compound | IC50 [1] | IC50 [2] | IC50 [3] | EC50 at 30 min [4] | Activity [5]
1 | Cc1ccc(/C=N/Nc2nc3ccccc3s2)c(C)c1 | > 17.8 µM | > 17.8 µM | > 17.8 µM | > 200 µg/mL | –
2 | Fc1ccc(/C=N/Nc2nc3ccccc3s2)c(F)c1 | > 17.3 µM | > 17.3 µM | > 17.3 µM | > 200 µg/mL | –
3 | COc1ccc(/C=N/Nc2nc3ccccc3s2)c(OC)c1 | > 16 µM | > 16 µM | > 16 µM | > 200 µg/mL | –
4 | Oc1ccc(/C=N/Nc2nc3ccccc3s2)c(O)c1 | 1.89 µM | 14.4 µM | 3.43 µM | > 200 µg/mL | Non-toxic
5 | Oc1ccc(O)c(/C=N/Nc2nc3ccccc3s2)c1 | 0.59 µM | 6.27 µM | 11.2 µM | > 200 µg/mL | Non-toxic
6 | O=C(O)c1ccccc1/C=N/Nc1nc2ccccc2s1 | > 16.8 µM | > 16.8 µM | > 16.8 µM | > 200 µg/mL | –
7 | C(=N\Nc1nc2ccccc2s1)/c1ccc(-c2ccccn2)cc1 | 11.5 µM | > 15.1 µM | > 15.1 µM | > 200 µg/mL | Non-toxic
8 | Oc1ccc(/C=N/Nc2nc3ccccc3s2)cc1 | 4.6 µM | > 18.6 µM | > 18.6 µM | > 200 µg/mL | Non-toxic
9 | Clc1ccc(/C=N/Nc2nc3ccccc3s2)cc1 | > 17.4 µM | > 17.4 µM | > 17.4 µM | > 200 µg/mL | –
10 | Clc1ccc(/C=N/Nc2nc3ccccc3s2)c(Cl)c1 | > 15.5 µM | > 15.5 µM | > 15.5 µM | > 200 µg/mL | –
11 | CN(C)c1ccc(/C=N/Nc2nc3ccccc3s2)cc1 | > 16.9 µM | > 16.9 µM | > 16.9 µM | > 200 µg/mL | –
12 | O=[N+]([O-])c1ccc(O)c(/C=N/Nc2nc3ccccc3s2)c1 | 1.65 µM | 14 µM | 13.5 µM | > 200 µg/mL | Non-toxic
13 | Oc1cccc(/C=N/Nc2nc3ccccc3s2)c1O | 0.35 µM | > 17.5 µM | 1.29 µM | > 200 µg/mL | Non-toxic
14 | C(=N\Nc1nc2ccccc2s1)/c1ccc2c(c1)OCO2 | 5.51 µM | > 16.8 µM | > 16.8 µM | > 200 µg/mL | Non-toxic
15 | Oc1ccc(/C=N/Nc2nc3ccccc3s2)cc1O | 13.6 µM | > 17.5 µM | > 17.5 µM | > 200 µg/mL | Non-toxic
16 | COc1cccc2c1C(=O)c1c(O)c3c(c(O)c1C2=O)C[C@@](O)(C(=O)CO)C[C@@H]3O[C@H]1C[C@H](N)[C@H](O)[C@H](C)O1 [DOXORUBICIN] | – | – | – | > 200 µg/mL | –
17 | COc1cc(/C=N/Nc2nc3ccccc3s2)ccc1O | > 16.7 µM | > 16.7 µM | > 16.7 µM | > 200 µg/mL | –
18 | Brc1ccc(/C=N/Nc2nc3ccccc3s2)cc1 | > 15.1 µM | > 15.1 µM | > 15.1 µM | > 200 µg/mL | –
